According to publication PMC10841542 (Immunology, 2023):
Entries after “also recorded” stand apart in the source; their conditions may differ. One block for each compound: values may come before it.

Assays:
ERAP1 WT [1] = assay: Steady-state kinetics of L-AMC hydrolysis ± 7-mer peptide activator, ERAP1 WT; type: biochemical, human; settings: pH 8.0, 27 °C
In short: (§1)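 Steady-state kinetics used purified His6-tagged ERAP1 (allotype-1, WT or mutant) from baculovirus-infected Sf9 cells at 1.5 µg ml-1. Buffer was 50 mM Tris/HCl pH 8.0, 0.1 M NaCl at 27 °C, with L-AMC at 0–2,000 µM, with or without 100 µM 7-mer peptide. AMC release (ex 380/em 460 nm) was followed for 5 min. Initial rates from three time points (nmoles.min-1.µg-1) were curve-fitted for Vmax, K1/2 and Hill coefficient. Comparisons used Brown-Forsyth one-way ANOVA with Tukey's test.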

ERAP1 I681R [2] = target: T1, ERAP1 I681R (Homo sapiens, UniProt Q9NZ08, I681R); assay: Steady-state kinetics of L-AMC hydrolysis ± 7-mer peptide activator, I681R; type: biochemical; settings: pH 8.0, 27 °C
In short: as §1

ERAP1 L733R [3] = target: T2, ERAP1 L733R (Homo sapiens, UniProt Q9NZ08, L733R); assay: Steady-state kinetics of L-AMC hydrolysis ± 7-mer peptide activator, L733R; type: biochemical; settings: pH 8.0, 27 °C
In short: as §1

ERAP1 L734R [4] = assay: Steady-state kinetics of L-AMC hydrolysis ± 7-mer peptide activator, L734R; type: biochemical, human; settings: pH 8.0, 27 °C
In short: as §1

ERAP1 V737R [5] = target: T3, ERAP1 V737R (Homo sapiens, UniProt Q9NZ08, V737R); assay: Steady-state kinetics of L-AMC hydrolysis ± 7-mer peptide activator, V737R; type: biochemical; settings: pH 8.0, 27 °C; for allosteric activation in steady state kinetics: 100 μM peptide, 0–2,000 μM L-AMC
In short: as §1

ERAP1 F803R [6] = target: T4, ERAP1 F803R (Homo sapiens, UniProt Q9NZ08, F803R); assay: Steady-state kinetics of L-AMC hydrolysis ± 7-mer peptide activator, F803R; type: biochemical; settings: pH 8.0, 27 °C
In short: as §1

ERAP1 WT [7] = assay: Simple activation assay; type: biochemical, human; settings: 100 μM L-AMC, pH 8.0, 25 °C, 5 min; for activation of L-AMC hydrolysis over basal level: 100 μM peptide
In short: (§2)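 ERAP1 enzyme: allotype-1, WT or point mutant, with a C-terminal His6 tag. It was expressed in Sf9 cells by baculovirus and purified by Ni-NTA and gel filtration. Assay: 1.5 µg ml-1 enzyme in 50 mM Tris/HCl pH 8.0, 0.1 M NaCl at 25 °C, with or without 100 µM 7-mer peptide activator. Hydrolysis of 100 µM L-AMC was followed for 5 min by AMC fluorescence (ex 380/em 460 nm), calibrated with AMC standards.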

ERAP1 I681R [8] = target: T1, ERAP1 I681R; assay: Simple activation assay; type: biochemical; settings: 100 μM L-AMC, pH 8.0, 25 °C, 5 min
In short: as §2

ERAP1 L733R [9] = target: T2, ERAP1 L733R; assay: Simple activation assay; type: biochemical; settings: 100 μM L-AMC, pH 8.0, 25 °C, 5 min
In short: as §2

ERAP1 L734R [10] = assay: Simple activation assay; type: biochemical, human; settings: 100 μM L-AMC, pH 8.0, 25 °C, 5 min
In short: as §2

ERAP1 V737R [11] = target: T3, ERAP1 V737R; assay: Simple activation assay; type: biochemical; settings: 100 μM L-AMC, pH 8.0, 25 °C, 5 min
In short: as §2

ERAP1 F803R [12] = assay: Simple activation assay; type: biochemical, human; settings: 100 μM L-AMC, pH 8.0, 25 °C, 5 min; for activation of L-AMC hydrolysis over basal level: 100 μM peptide
In short: as §2

ERAP1 WT and variants = type: biochemical, human; settings: 100 μM peptide; most enzyme variants; 0–2,000 μM L-AMC; pH 8.0; 27 °C
In short: as §1

ERAP1 WT [13] = assay: Allosteric activation of L-AMC hydrolysis, varying peptide effector, ERAP1 WT; type: biochemical, human; settings: 0–2,000 μM peptide, 100 μM L-AMC, 27 °C, three independent repeats
In short: (§3)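 Recombinant human ERAP1 (allotype-1, WT or Arg point mutant) carrying a C-terminal His6 tag, expressed in baculovirus-infected Sf9 cells and purified by Ni-NTA then gel filtration (full-length peak). 1.5 µg/ml enzyme with 100 µM L-AMC and 7-mer peptide activator varied 0–2,000 µM, in 50 mM Tris/HCl pH 8.0, 0.1 M NaCl, 27 °C, 5 min. AMC fluorescence read at ex 380/em 460 nm against AMC standards. Vmax and AC50 fitted to Michaelis-Menten.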

ERAP1 I681R [14] = target: T1, ERAP1 I681R; assay: Allosteric activation of L-AMC hydrolysis, varying peptide effector, I681R; type: biochemical; settings: 0–2,000 μM peptide, 100 μM L-AMC, 27 °C, three independent repeats
In short: as §3

ERAP1 L733R [15] = target: T2, ERAP1 L733R; assay: Allosteric activation of L-AMC hydrolysis, varying peptide effector, L733R; type: biochemical; settings: 0–2,000 μM peptide, 100 μM L-AMC, 27 °C, three independent repeats
In short: as §3

ERAP1 L734R [16] = target: ERAP1 L734R (Homo sapiens, UniProt Q9NZ08, L734R); assay: Allosteric activation of L-AMC hydrolysis, varying peptide effector, L734R; type: biochemical; settings: 0–2,000 μM peptide, 100 μM L-AMC, 27 °C, three independent repeats
In short: as §3

ERAP1 V737R [17] = target: T3, ERAP1 V737R; assay: Allosteric activation of L-AMC hydrolysis, varying peptide effector, V737R; type: biochemical; settings: 0–2,000 μM peptide, 100 μM L-AMC, 27 °C, three independent repeats
In short: as §3

ERAP1 F803R [18] = target: T4, ERAP1 F803R; assay: Allosteric activation of L-AMC hydrolysis, varying peptide effector, F803R; type: biochemical; settings: 0–2,000 μM peptide, 100 μM L-AMC, 27 °C, three independent repeats
In short: as §3

ERAP1 WT [19] = assay: N-terminal peptide trimming, LC-MS/MS, ERAP1 WT; type: biochemical, human; settings: from 11-mer KL1, pH 7.8, 30 °C, two independent experiments
ERAP1 F803R [20] = target: ERAP1 F803R (Homo sapiens, UniProt Q9NZ08, F803R/R127P); assay: N-terminal peptide trimming, LC-MS/MS, F803R; type: biochemical; settings: from 11-mer KL1, pH 7.8, 30 °C, two independent experiments
ERAP1 = settings: cited from earlier work
[21] = no peptide activator, three independent repeats
[22] = 100 μM peptide, 0–2,000 μM L-AMC
[23] = 1.5 μg/ml enzyme, 50 mM Tris/HCl pH 8.0, 0.1 M NaCl, 5 min
[24] = read-out: AC50 (half maximal activation concentration), pH 8.0
[25] = 100 μM peptide, relative to wildtype

T1 sequence (Q9NZ08 whole entry I681R): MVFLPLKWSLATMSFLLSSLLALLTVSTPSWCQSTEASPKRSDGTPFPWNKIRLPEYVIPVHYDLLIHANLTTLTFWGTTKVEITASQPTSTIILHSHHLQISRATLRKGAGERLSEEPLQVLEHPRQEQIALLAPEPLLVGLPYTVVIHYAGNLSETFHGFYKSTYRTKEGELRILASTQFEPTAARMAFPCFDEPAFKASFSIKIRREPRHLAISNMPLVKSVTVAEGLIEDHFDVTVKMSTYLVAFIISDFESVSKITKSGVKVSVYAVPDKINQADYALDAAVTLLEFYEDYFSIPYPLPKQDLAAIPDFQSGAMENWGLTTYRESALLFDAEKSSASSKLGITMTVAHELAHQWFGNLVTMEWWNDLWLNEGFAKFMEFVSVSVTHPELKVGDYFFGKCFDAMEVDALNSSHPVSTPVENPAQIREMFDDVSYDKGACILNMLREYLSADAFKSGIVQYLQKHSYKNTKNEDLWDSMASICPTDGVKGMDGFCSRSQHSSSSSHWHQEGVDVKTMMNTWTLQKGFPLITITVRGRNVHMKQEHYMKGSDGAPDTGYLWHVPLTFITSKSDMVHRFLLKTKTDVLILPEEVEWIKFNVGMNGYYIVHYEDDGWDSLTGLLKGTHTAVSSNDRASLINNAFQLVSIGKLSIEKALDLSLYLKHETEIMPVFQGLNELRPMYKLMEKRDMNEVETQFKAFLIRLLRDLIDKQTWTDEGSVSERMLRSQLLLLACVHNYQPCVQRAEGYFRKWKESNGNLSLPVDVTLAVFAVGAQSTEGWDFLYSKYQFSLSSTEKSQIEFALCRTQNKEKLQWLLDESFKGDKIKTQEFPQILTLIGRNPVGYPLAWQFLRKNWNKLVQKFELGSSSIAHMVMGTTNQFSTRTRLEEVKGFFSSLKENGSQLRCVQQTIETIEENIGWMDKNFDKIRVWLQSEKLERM
T3 sequence (Q9NZ08 whole entry V737R): as the sequence (Q9NZ08 whole entry I681R) above, with R681I, V737R counted along it
T4 sequence (Q9NZ08 whole entry F803R): as the sequence (Q9NZ08 whole entry I681R) above, with R681I, F803R counted along it
T2 sequence (Q9NZ08 whole entry L733R): as the sequence (Q9NZ08 whole entry I681R) above, with R681I, L733R counted along it
Sequence of ERAP1 L734R (Homo sapiens, UniProt Q9NZ08, L734R) (Q9NZ08 whole entry L734R): as the sequence (Q9NZ08 whole entry I681R) above, with R681I, L734R counted along it
Sequence of ERAP1 F803R (Homo sapiens, UniProt Q9NZ08, F803R/R127P) (Q9NZ08 whole entry R127P/F803R): as the sequence (Q9NZ08 whole entry I681R) above, with R127P, R681I, F803R counted along it

Hill coef. (h) (ERAP1 I681R [2]; [21]): 1.8
K1/2 (half-Vmax concentration of L-AMC) (ERAP1 I681R [2]; [21]): 0.23 ± 0.04 mM
Hill coef. (h) (ERAP1 L733R [3]; [21]): 1.5
K1/2 (half-Vmax concentration of L-AMC) (ERAP1 L733R [3]; [21]): 0.19 ± 0.03 mM
Hill coef. (h) (ERAP1 V737R [5]; [21]): 1.9
K1/2 (half-Vmax concentration of L-AMC) (ERAP1 V737R [5]; [21]): 0.52 ± 0.09 mM
K1/2 (half-Vmax concentration of L-AMC) (ERAP1 F803R [6]; [21]): 0.39 ± 0.06 mM
basal L-AMC hydrolysis (ERAP1 L733R [9]; no peptide): low but detectable basal level
basal L-AMC hydrolysis (ERAP1 V737R [11]; no peptide): low but detectable basal level
Compound: Cc1cc(=O)oc2cc(NC(=O)[C@@H](N)CC(C)C)ccc12 [L-AMC, leucine-7-amido-4-methyl-coumarin, reference compound]
Hill coef. (h) (ERAP1 WT [1]; [21]): 2.6
K1/2 (half-Vmax concentration of L-AMC) (ERAP1 WT [1]; [21]): 0.38 ± 0.05 mM
Hill coef. (h) (ERAP1 L734R [4]; [21]): 1.3
K1/2 (half-Vmax concentration of L-AMC) (ERAP1 L734R [4]; [21]): 0.33 ± 0.09 mM
basal L-AMC hydrolysis (ERAP1 WT [7]; no peptide): low but detectable basal level
basal L-AMC hydrolysis (ERAP1 I681R [8]; no peptide): low but detectable basal level; also recorded: higher than the other mutant enzymes and the WT enzyme
basal L-AMC hydrolysis (ERAP1 L734R [10]; no peptide): low but detectable basal level; also recorded: higher than the other mutant enzymes and the WT enzyme
basal L-AMC hydrolysis (ERAP1 F803R [12]; no peptide): low but detectable basal level

activation of L-AMC hydrolysis above basal activity (ERAP1 V737R [11]; 100 μM peptide): ~ 30%
activation of L-AMC hydrolysis over basal level (ERAP1 V737R [11]; 100 μM peptide): slight but significant activation
change of sigmoidal curves, h values, or Vmax (ERAP1 WT and variants): did not change much the sigmoidal curves
Compound: IINFEKE
allosteric activation in steady state kinetics (ERAP1 V737R [5]): significantly activated; also recorded: not a very effective activator
activation of L-AMC hydrolysis over basal level (ERAP1 WT [7]): not activated significantly above their basal levels; also recorded: did not show significant difference from their respective basal activity
activation of L-AMC hydrolysis over basal level (ERAP1 I681R [8]; 100 μM peptide): not activated significantly above their basal levels
activation of L-AMC hydrolysis over basal level (ERAP1 L733R [9]; 100 μM peptide): not activated significantly above their basal levels; also recorded: did not show significant difference from their respective basal activity
activation of L-AMC hydrolysis over basal level (ERAP1 L734R [10]; 100 μM peptide): not activated significantly above their basal levels
activation of L-AMC hydrolysis over basal level (ERAP1 F803R [12]): not activated significantly above their basal levels; also recorded: did not show significant difference from their respective basal activity

allosteric activation in steady state kinetics (ERAP1 I681R [2]; [22]): significant or dramatic increase of Vmax
allosteric activation in steady state kinetics (ERAP1 L733R [3]; [22]): significant or dramatic increase of Vmax
allosteric activation in steady state kinetics (ERAP1 V737R [5]): significant or dramatic increase of Vmax
Vmax of L-AMC hydrolysis, peptide activator varied (ERAP1 I681R [14]; [23]): 175 ± 54 nmol/min/µg
AC50 (ERAP1 I681R [14]; [24]): 1460 ± 840 µM
Vmax of L-AMC hydrolysis, peptide activator varied (ERAP1 L733R [15]; [23]): 211 ± 10 nmol/min/µg
AC50 (ERAP1 L733R [15]; [24]): 440 ± 60 µM
Vmax of L-AMC hydrolysis, peptide activator varied (ERAP1 L734R [16]; [23]): 112 ± 8 nmol/min/µg
AC50 (ERAP1 L734R [16]; [24]): 580 ± 120 µM
Vmax of L-AMC hydrolysis, peptide activator varied (ERAP1 V737R [17]; [23]): 62 ± 7 nmol/min/µg
AC50 (ERAP1 V737R [17]; [24]): 590 ± 170 µM
Vmax of L-AMC hydrolysis, peptide activator varied (ERAP1 F803R [18]; [23]): 217 ± 9 nmol/min/µg
AC50 (ERAP1 F803R [18]; [24]): 170 ± 30 µM
allosteric activation compared to wildtype enzyme (ERAP1 I681R [8]; [25]): about 75%
allosteric activation compared to wildtype enzyme (ERAP1 L733R [9]; [25]): ~50%
allosteric activation compared to wildtype enzyme (ERAP1 L734R [10]; [25]): ~55%
Compound: IINFEKL
allosteric activation in steady state kinetics (ERAP1 WT [1]; [22]): significant or dramatic increase of Vmax; also recorded: effective allosteric activator
allosteric activation in steady state kinetics (ERAP1 L734R [4]; [22]): significant or dramatic increase of Vmax
allosteric activation in steady state kinetics (ERAP1 F803R [6]; [22]): significant or dramatic increase of Vmax; also recorded: effective allosteric activator
Vmax of L-AMC hydrolysis, peptide activator varied (ERAP1 WT [13]; [23]): 241 ± 6 nmol/min/µg
AC50 (ERAP1 WT [13]; [24]): 80 ± 10 µM
activation of L-AMC hydrolysis over basal level (ERAP1 WT [7]): significant increase
activation of L-AMC hydrolysis over basal level (ERAP1 V737R [11]; 100 μM peptide): lowest activity in the presence of IINFEKL peptide and with the smallest activation from its basal activity
activation of L-AMC hydrolysis over basal level (ERAP1 F803R [12]): significant increase

Compound: LESIINFEKL [KL2]
time after which the amount of 10-mer product began to decrease (ERAP1 WT [19]): > 10 min
time after which the amount of 10-mer product began to decrease (ERAP1 F803R [20]): > 10 min

Compound: QLESIINFEKL [KL1]
processing by ERAP1 (ERAP1): efficiently processed by ERAP1
